{
  "source": "ChEMBL document CHEMBL4823331",
  "about": "“Identification of gp120 Residue His105 as a Novel Target for HIV-1 Neutralization by Small-Molecule CD4-Mimics” (ACS Med Chem Lett, 2021)",
  "key": {"[1]": {"assay": "(§1) Inhibition of gp120 (Gln 105 residue) in HIV-1 JR-FL infected in dog Cf2Th-CD4/CCR5 cells assessed as inhibition of viral entry incubated for 30 mins prior to infection and further incubated for 48 to 72 hrs in presence of firefly D-luciferin free acid and ATP by single-round infection luciferase assay", "format": "cell-based", "conditions": "Human immunodeficiency virus 1, JR-FL", "how_it_was_run": "(§2)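 Cf2Th canine cells expressing CD4 and CCR5 were infected with the named HIV-1 strain in the presence of compound. IC50 was taken as the concentration giving 50% inhibition of viral infection, reported as mean ± SD. Groups were compared by one-tailed unpaired t test (N = 3).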"}, "[2]": {"assay": "as §1, with “(His” for “(Gln”, “BG505” for “JR-FL”", "format": "cell-based", "conditions": "Human immunodeficiency virus 1, BG505, Cf2Th-CD4/CCR5", "how_it_was_run": "as §2"}},
  "data": [
    {"smiles": "CNCc1ccc2c(c1)C[C@H](CNC(=N)N)[C@H]2NC(=O)C(=O)Nc1ccc(Cl)c(F)c1", "values": [
      {"measurement": "IC50", "setting": "[1]", "value": 9, "unit": "µM"},
      {"measurement": "IC50", "setting": "[2]", "value": 226, "unit": "µM"}
    ]},
    {"smiles": "CNCc1ccc2c(c1)[C@H](NC(=O)C(=O)Nc1ccc(Cl)c(F)c1)[C@@H](CNC(=N)N)[C@@H]2CCCO", "values": [
      {"measurement": "IC50", "setting": "[1]", "value": 9.45, "unit": "µM"},
      {"measurement": "IC50", "setting": "[2]", "value": 164, "unit": "µM"}
    ]},
    {"smiles": "CNCc1ccc2c(c1)[C@@H](CCC(=O)CO)[C@H](CNC(=N)N)[C@H]2NC(=O)C(=O)Nc1ccc(Cl)c(F)c1", "values": [
      {"measurement": "IC50", "setting": "[1]", "value": 4.97, "unit": "µM"},
      {"measurement": "IC50", "setting": "[2]", "value": 166, "unit": "µM"}
    ]},
    {"smiles": "CNCc1ccc2c(c1)[C@H](NC(=O)C(=O)Nc1ccc(Cl)c(F)c1)[C@@H](CNC(=N)N)[C@@H]2CCC(O)CO", "note": "(stereo not given in full)", "values": [
      {"measurement": "IC50", "setting": "[1]", "value": 19.5, "unit": "µM"},
      {"measurement": "IC50", "setting": "[2]", "value": "> 300", "unit": "µM"}
    ]},
    {"smiles": "CNCc1ccc2c(c1)[C@@H](CC[C@H](O)CO)[C@H](CNC(=N)N)[C@H]2NC(=O)C(=O)Nc1ccc(Cl)c(F)c1", "values": [
      {"measurement": "IC50", "setting": "[1]", "value": 17.7, "unit": "µM"}
    ]},
    {"smiles": "CNCc1ccc2c(c1)[C@@H](CC[C@@H](O)CO)[C@H](CNC(=N)N)[C@H]2NC(=O)C(=O)Nc1ccc(Cl)c(F)c1", "values": [
      {"measurement": "IC50", "setting": "[1]", "value": 22, "unit": "µM"}
    ]},
    {"smiles": "CCCC[C@@H]1c2cc(CNC)ccc2[C@H](NC(=O)C(=O)Nc2ccc(Cl)c(F)c2)[C@H]1CNC(=N)N", "values": [
      {"measurement": "IC50", "setting": "[1]", "value": 32.5, "unit": "µM"}
    ]},
    {"smiles": "CNCc1ccc2c(c1)[C@@H](CCCO)[C@H](CNC(=N)N)[C@H]2NC(=O)C(=O)Nc1ccc(Cl)c(F)c1", "values": [
      {"measurement": "IC50", "setting": "[1]", "value": 8.25, "unit": "µM"},
      {"measurement": "IC50", "setting": "[2]", "value": 136, "unit": "µM"}
    ]},
    {"smiles": "C=CCC[C@@H]1c2ccc(CNC)cc2[C@H](NC(=O)C(=O)Nc2ccc(Cl)c(F)c2)[C@H]1CNC(=N)N", "values": [
      {"measurement": "IC50", "setting": "[1]", "value": 16.2, "unit": "µM"},
      {"measurement": "IC50", "setting": "[2]", "value": "> 100", "unit": "µM"}
    ]},
    {"smiles": "CNCc1ccc2c(c1)[C@H](NC(=O)C(=O)Nc1ccc(Cl)c(F)c1)[C@@H](CNC(=N)N)[C@@H]2CC[C@H](O)CO", "values": [
      {"measurement": "IC50", "setting": "[1]", "value": 27.8, "unit": "µM"}
    ]},
    {"smiles": "C=CCC[C@@H]1c2cc(CNC)ccc2[C@H](NC(=O)C(=O)Nc2ccc(Cl)c(F)c2)[C@H]1CNC(=N)N", "values": [
      {"measurement": "IC50", "setting": "[1]", "value": 9.22, "unit": "µM"},
      {"measurement": "IC50", "setting": "[2]", "value": 106, "unit": "µM"}
    ]},
    {"smiles": "CNCc1ccc2c(c1)[C@@H](CCC(O)CO)[C@H](CNC(=N)N)[C@H]2NC(=O)C(=O)Nc1ccc(Cl)c(F)c1", "note": "(mixture of isomers)", "values": [
      {"measurement": "IC50", "setting": "[1]", "value": 8.29, "unit": "µM"},
      {"measurement": "IC50", "setting": "[2]", "value": 130, "unit": "µM"}
    ]}
  ]
}
